Most compounds without a hit are left out; they make up all but 1.8% or so of the library.
M5 PAM: potentiates acetylcholine response at human M5 receptor | P08912 | CHO-K1 hM5, Fluo-8 calcium, ACh EC20 PAM; 0% = ACh EC20, 100% = ACh EC100 | activation, % at 3 µM | 360,000 compounds, 0.3% hits;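 active = activation above the run cutoff, the mean activation of all test compounds plus 3 SD, cut at about 18% in these data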
Target sequence (P08912 whole entry, looked up): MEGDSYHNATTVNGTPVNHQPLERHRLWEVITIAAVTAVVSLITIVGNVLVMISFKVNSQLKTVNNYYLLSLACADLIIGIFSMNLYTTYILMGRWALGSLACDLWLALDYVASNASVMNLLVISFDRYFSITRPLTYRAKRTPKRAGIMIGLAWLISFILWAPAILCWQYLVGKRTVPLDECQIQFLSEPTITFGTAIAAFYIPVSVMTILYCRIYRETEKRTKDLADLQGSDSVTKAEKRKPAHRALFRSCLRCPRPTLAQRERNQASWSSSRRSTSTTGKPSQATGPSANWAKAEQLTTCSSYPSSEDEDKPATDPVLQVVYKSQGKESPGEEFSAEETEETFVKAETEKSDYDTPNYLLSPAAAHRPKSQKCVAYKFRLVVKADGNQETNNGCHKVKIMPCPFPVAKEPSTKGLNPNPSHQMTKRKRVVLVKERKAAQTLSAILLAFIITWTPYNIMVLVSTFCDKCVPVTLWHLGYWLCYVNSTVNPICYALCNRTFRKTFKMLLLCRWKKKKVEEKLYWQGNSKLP
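System – CHO-K1 hM5 cells · Compound – 3 µM, single dose · Incubation – compound preincubation 140 s before EC20 acetylcholine addition · Technique – Fluo-8 calcium fluorescence · Measure – Max/basal fluorescence ratio as % of EC20–EC100 ACh window · Benchmarks – low control EC20 acetylcholine (0%), high control EC100 acetylcholine (100%) · Replication – singlicate, one well per test compound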
M4 antag: antagonists of human muscarinic M4 receptor (CHRM4). CHO-hM4 cells, ACh EC80, Fluo-8 calcium fluorescence. inhibition, % at 3 µM. 360,000 compounds, 0.73% hits. AID 624125;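 active = inhibition above its plate's cutoff, the mean inhibition of sample wells plus 3 SD, cut at about 27% in these data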;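 note: 0% = acetylcholine EC80 with DMSO and 100% = DMSO without agonist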
CHRM5 antagonist: blocks acetylcholine activation of human M5 receptor. AID 624040. inhibition, % at 3 µM. 360,000 compounds, 0.59% hits. CHO-hM5 cells, Fluo-8 calcium fluorescence, ACh EC80;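 active = inhibition above a per-plate cutoff, the mean of that plate's test compounds plus 3 SD, cut at about 27% in these data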;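 note: 0% = acetylcholine EC80 with DMSO and 100% = DMSO without agonist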
M4 ag: CHRM4 agonism in calcium assay. P08173. CHO-K1 hM4/Gqi5, Fluo-8 calcium fluorescence; vehicle 0%, full acetylcholine response 100%. activation, % at 3 µM. 360,000 compounds, 0.14% hits. AID 624127;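 active = activation above the run mean over all test wells plus 3 SD, cut at about 32% in these data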;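 note: peak over basal fluorescence ratio per well then scaled between controls; 0% = DMSO wells and 100% = acetylcholine at EC100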
M4 PAM: potentiates acetylcholine response at human M4 receptor. P08173. CHO-K1 hM4/Gqi5, Fluo-8 calcium fluorescence, ACh EC20; 0% = ACh EC20, 100% = maximal ACh. activation, % at 3 µM. 360,000 compounds, 0.4% hits. AID 624126;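 active = activation above its plate's cutoff, the mean activation of sample wells plus 3 SD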
M5 ag: CHRM5 agonism in calcium assay; P08912; CHO-K1 hM5 cells, Fluo-8 calcium fluorescence; 0% DMSO wells, 100% maximal acetylcholine response; activation, % at 3 µM; 360,000 compounds, 0.19% hits;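 active = activation above the run's mean over test compounds plus 3 SD, cut at about 23% in these data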;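 note: signal is peak over basal fluorescence ratio across the kinetic read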
* hit, by the source's call.

SMILES | M5 PAM | M4 antag | CHRM5 antagonist | M4 ag | M4 PAM | M5 ag
CCCS(=O)(=O)NC(=O)C1(C)CCN(C(=O)c2cccc3ccccc23)C1 (stereo not given) | -0.5 | -2.7 | 2.5 | -0.6 | 4.3 | -0.3
FC(F)(F)c1cccc(NC(=S)Nc2ccc(Cl)c(Cl)c2)c1 | -5.7 | 3.5 | 5.8 | 5.7 | -1.0 | 7.8
COc1ccccc1C(CNC(=O)c1cccc(S(=O)(=O)Nc2ccc(C)cc2)c1)N1CCCC1 (stereo not given) | -33.4 | 19.0 | 27.5* | 2.2 | -9.3 | -10.4
O=C(CN1CCOCC1)Nc1ccccc1-c1ccccc1 | -1.7 | 13.5 | -5.8 | 1.3 | 5.5 | -1.3
Cc1sc2ncnc(N3CCC(C(=O)Nc4ccc(OC(F)F)c(Cl)c4)CC3)c2c1C | -2.8 | -2.7 | 11.4 | 1.4 | 13.1 | 0.1
COc1ccccc1N(C(C)=O)C1=C(Cl)C(=O)c2ccccc2C1=O | -8.1 | 89.7* | 35.1* | 1.8 | -12.3 | 1.4
O=C(COC(=O)C1CCCC1)NCc1ccc(Cl)cc1 | 2.0 | -5.4 | 2.6 | 0.7 | 0.8 | -2.6
c1ccc(NCCC2OCC3(CO2)COC(CCNc2ccccc2)OC3)cc1 (stereo not given) | -8.2 | -3.0 | 28.8* | 5.3 | -2.3 | -1.2
Cc1ccc2c(CC(=O)NC3CCS(=O)(=O)C3)coc2c1C (stereo not given) | 0.7 | 13.3 | 8.9 | 2.0 | 17.6* | -1.2
COc1cc(/C=C2\SC(N)=NC2=O)cc(Br)c1O | -9.5 | -0.6 | -7.0 | 6.8 | -7.0 | 23.7*
Cc1ccc(NS(=O)(=O)c2ccc(C(=O)N3CCCC(C(F)(F)F)C3)cc2)cc1 (stereo not given) | -12.4 | 13.6 | 13.2 | 34.1* | -5.6 | 53.8*
CN(C)C(=O)CSc1nc2ccccc2n1Cc1ccccc1 | -8.8 | 0.3 | 12.4 | -0.1 | -5.1 | -8.3
CC1=C(C(=O)Nc2cccc(C(=O)NC(C)c3ccccc3)c2)SCCO1 (stereo not given) | -5.3 | -2.4 | 0.9 | -0.4 | 1.0 | 3.1
O=C(Nc1ccc(OC(F)F)c(Cl)c1)c1cccc(OC(F)F)c1 | -21.8 | 9.7 | 39.6* | 6.9 | -21.4 | -5.1
O=C1NC(Cc2ccc(O)cc2)c2nc3cc(Cl)ccc3c(=O)n2-c2cc(Cl)ccc21 (stereo not given) | -3.1 | -6.2 | -6.2 | 4.9 | -2.9 | 0.3
O=S(=O)(Nc1ccc(S(=O)(=O)N2CCCC2)cc1)c1ccc(F)cc1 | 7.7 | -0.9 | -3.6 | 2.3 | 3.4 | -2.0
COc1cccc(C2SCC(=O)N2c2ccc(Br)cc2)c1OC (stereo not given) | -19.8 | 65.7* | 34.7* | -2.3 | -39.0 | -8.1
O=C(CN1CCCC1)N1c2ccccc2Sc2ccccc21 | -14.0 | 60.9* | 59.2* | 0.4 | -24.7 | -9.8
Cn1nnnc1SCC(=O)Nc1ccccc1[N+](=O)[O-] | 2.5 | -7.8 | -3.9 | 0.9 | 5.1 | -4.2
COc1cc(CN2CCN(C(c3ccccc3)c3ccccc3)CC2)cc(OC)c1OC | -32.8 | 44.8* | 8.7 | -2.1 | -16.7 | -26.0
C[C@@H]1CN([C@@H](C)CO)C(=O)CCCn2nncc2CO[C@@H]1CN(C)S(=O)(=O)c1ccc(F)cc1 | -4.6 | -11.3 | 6.0 | 1.4 | 5.3 | 1.1
COc1ccccc1OCCCCN1CCN(C(c2ccccc2)c2ccccc2)CC1 | -20.3 | 62.9* | 22.1 | 0.6 | -37.6 | -6.7
O=[N+]([O-])c1ccc(S(=O)(=O)CC2CSc3nc4ccccc4n32)cc1 (stereo not given) | -5.8 | 8.1 | 5.5 | 0.3 | 33.5* | 3.5
O=C(c1cc(C2CCCCN2C(=O)CCCc2ccccc2)on1)N1CCOCC1 (stereo not given) | -8.2 | -0.5 | 20.7 | 6.9 | -4.7 | 0.3
CC[C@H](C)[C@H]1CNC(=S)N1CC1CCN(CCCCc2ccccc2)CC1 | -18.4 | 37.3* | 20.2 | 0.8 | -15.1 | -3.4
COC(=O)C1=C(C)NC(C)=C(C(=O)OCCN(C)Cc2ccccc2)C1c1cccc([N+](=O)[O-])c1 (stereo not given) | -19.2 | 34.9* | 17.4 | 16.7 | -17.8 | 3.1
CCc1ccc(NC(=O)CN(C(=O)N2CCN(CC)CC2)S(=O)(=O)c2ccc(C)cc2)cc1 | -1.2 | -1.5 | 0.0 | 0.3 | 4.2 | -1.2
COc1ccc(NC(=O)c2cc(-c3cc(F)ccc3OCC3CCCO3)n[nH]2)cc1OC (stereo not given) | -8.7 | 6.6 | 8.4 | 11.7 | -9.5 | 0.8

Screens from PubChem.
